We go through 4 compounds from ChEMBL document CHEMBL1154990, “Three new cytochalasins produced by an endophytic fungus in the genus Rhinocladiella” (2000).

Structures are written as SMILES.

In one experiment the test system is SW-620. Description: Cytotoxicity against human SW620 cells after 72 hrs. The experiment is classed as functional. In outline:
(§1)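 Cells seeded at 2.5×10^4 cells/mL (150 μL per well) and preincubated ~24 h at 37 °C, 5% CO₂. Compounds dissolved at 1.0 mg/mL in MeOH (stock), 50 μL added, then serially diluted 4-fold for eight concentrations. After 72 h further incubation, cells fixed with HBSS–formaldehyde–water (1:1:8) for 10 min. Stained with 0.0075% crystal violet for 15 min. Concentration giving total cell kill (IC100) read.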

The test system of another experiment is HCT-116. Description: Cytotoxicity against human HCT116 cells after 72 hrs. The experiment is classed as functional. In outline:
as §1

A short description of experiment [1]: Cytotoxicity against human A2780S cells after 72 hrs. The experiment is classed as functional, A2780. In outline:
as §1

Consider `CC1/C=C/C(=O)O[C@@]23C(=O)N[C@@H](Cc4ccccc4)[C@@H]2[C@H](C)[C@@]2(C)O[C@H]2[C@@H]3/C=C/CC(C)C1O` (stereo partly specified), for which the IC100 in the experiment on SW-620 worked out at 15.6 µg/mL; in the experiment on HCT-116 it was 3.91 µg/mL; in experiment [1], 3.91 µg/mL.
As to `CC1CCC(=O)O[C@@]23C(=O)N[C@@H](Cc4ccccc4)[C@@H]2[C@H](C)[C@@]2(C)O[C@H]2[C@@H]3/C=C/CC(C)(O)C1=O` (stereo partly specified), the IC100 in the experiment with SW-620 stood at 62.5 µg/mL; in the experiment on HCT-116 it was 15.6 µg/mL; in experiment [1], 15.6 µg/mL.
On to `CC1CCC(=O)O[C@@]23C(=O)N[C@@H](Cc4ccccc4)[C@@H]2[C@H](C)[C@@]2(C)O[C@H]2[C@@H]3/C=C/CC(CO)C1=O` (stereo partly specified), for which the results for the IC100 (with HCT-116; in experiment [1]) were 15.6 µg/mL and 3.91 µg/mL, respectively.
With `C[C@H]1C/C=C/[C@H]2[C@@H]3O[C@]3(C)[C@@H](C)[C@H]3[C@H](Cc4ccccc4)NC(=O)[C@]32OC(=O)O/C=C/[C@@](C)(O)C1=O` [CYTOCHALASIN E], the IC100 in the experiment with SW-620 is 0.977 µg/mL; in the experiment on HCT-116, 0.244 µg/mL; in experiment [1], under 0.0153 µg/mL.
